From ChEMBL document CHEMBL3244174, “Synthesis and biological activity of some new furan quaternary salts” (J Med Chem, 1977)
The source made the active and inactive calls. The calls are words filed in the database; no cut-off is given here.

Key:
[1] = test system: Trichophyton rubrum; assay: Antifungal activity against Trichophyton rubrum 252 CSTM assessed as growth inhibition by agar dilution method; format: functional
[2] = test system: Trichophyton mentagrophytes; assay: Antifungal activity against Trichophyton mentagrophytes A-280 USPHS assessed as growth inhibition by agar dilution method; format: functional
[3] = test system: Klebsiella pneumoniae; assay: Antibacterial activity against Klebsiella pneumoniae ATCC 10031 assessed as growth inhibition after 24 hrs by dilution tube method; format: functional; details: ATCC 10031, 24 h
How it was run: (§1)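 Broth tube dilution in Tryptone Soya Broth, duplicate tubes at each concentration. MIC (μg/ml) was the highest dilution preventing visible growth. Nitrofurantoin run under the same conditions.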

[4] = test system: Pseudomonas aeruginosa; assay: Antibacterial activity against Pseudomonas aeruginosa ATCC 10145 assessed as growth inhibition after 24 hrs by dilution tube method; format: functional; details: ATCC 10145, 24 h; how it was run: as §1
[5] = Acute toxicity in ip dosed mouse; format: organism-based; details: in vivo
How it was run: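 Mice dosed intraperitoneally; LD50 determined.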

[6] = test system: Rodentolepis nana; assay: Anthelmintic activity against viable ova stage of Hymenolepis nana infected in rat assessed as decrease in intestinal worm load at 250 mg/kg, po measured on day 3; format: functional, organism-based; set-up: dose 250 mg/kg
How it was run: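 Young male rats (25–30 g, University of Freiburg strain) infected with 200 viable ova, then given a single 250 mg/kg oral dose. Worms from each rat's small intestine collected and scored on day 3. A mean score of 0–10% of control taken as active.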

[7] = test system: Staphylococcus aureus; assay: Antibacterial activity against Staphylococcus aureus ATCC 6538 assessed as growth inhibition after 24 hrs by dilution tube method; format: functional; details: ATCC 6538, 24 h; how it was run: as §1
[8] = test system: Candida albicans; assay: Antifungal activity against Candida albicans SKF 2270 assessed as growth inhibition by agar dilution method; format: functional
[9] = test system: Escherichia coli; assay: Antibacterial activity against Escherichia coli 114 assessed as growth inhibition after 24 hrs by dilution tube method; format: functional; details: Escherichia coli, 114, 24 h; how it was run: as §1
[10] = test system: Nippostrongylus brasiliensis; assay: Anthelmintic activity against larvae stage of Nippostrongylus brasiliensis infected in rat assessed as decrease in worm load at 250 mg/kg, po administered on day 8 post infection; format: functional, organism-based; set-up: dose 250 mg/kg
How it was run: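 Young male rats (25–30 g, University of Freiburg strain), 3 per compound, infected with 500 infective larvae; single 250 mg/kg oral dose on day 8. Worm loads of treated and control groups compared; 90% deparasitization taken as active. Whitlock–Bliss technique as modified by Steward.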

[11] = test system: Salmonella typhi; assay: Antibacterial activity against Salmonella typhi 115 assessed as growth inhibition after 24 hrs by dilution tube method; format: functional, Salmonella enterica subsp. enterica serovar Typhi; details: Salmonella enterica, 115, 24 h
How it was run: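 Dilution tube method in Tryptone Soya Broth; MIC (μg/ml) taken as highest dilution preventing visible growth; duplicates at every concentration; nitrofurantoin reference run under same conditions.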

[12] = test system: Agrobacterium tumefaciens; assay: Antibacterial activity against Agrobacterium tumefaciens NRRL B-36 assessed as growth inhibition after 24 hrs by dilution tube method; format: functional; details: NRRL B-36, 24 h; how it was run: as §1
[13] = test system: Enterococcus faecalis; assay: Antibacterial activity against Streptococcus faecalis ATCC 10541 assessed as growth inhibition after 24 hrs by dilution tube method; format: functional; details: ATCC 10541, 24 h; how it was run: as §1
[14] = test system: Mycobacterium tuberculosis; assay: Antibacterial activity against Mycobacterium tuberculosis H37Rv assessed as growth inhibition by serial dilution method; format: functional
How it was run: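 M. tuberculosis H37Rv maintained on Lowenstein–Jensen medium; tested in Youman's medium by serial dilution.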

[15] = test system: Microsporum canis; assay: Antifungal activity against Microsporum canis VM-200 USPHS assessed as growth inhibition by agar dilution method; format: functional
[16] = test system: Nannizzia gypsea; assay: Antifungal activity against Microsporum gypseum 153 CSTM assessed as growth inhibition by agar dilution method; format: functional
[17] = test system: Cryptococcus neoformans; assay: Antifungal activity against Cryptococcus neoformans 103 assessed as growth inhibition by agar dilution method; format: functional
[18] = test system: Histoplasma capsulatum; assay: Antifungal activity against Histoplasma capsulatum RNSH Hi-70 1/2 assessed as growth inhibition by agar dilution method; format: functional

| SMILES | MIC [1] [µg/mL] | MIC [2] [µg/mL] | MIC [3] [µg/mL] | MIC [4] [µg/mL] | LD50 [5] [mg/kg] | Activity [6] | MIC [7] [µg/mL] | MIC [8] [µg/mL] | MIC [9] [µg/mL] | Activity [10] | MIC [11] [µg/mL] | MIC [12] [µg/mL] | MIC [13] [µg/mL] | MIC [14] [µg/mL] | MIC [15] [µg/mL] | MIC [16] [µg/mL] | MIC [17] [µg/mL] | MIC [18] [µg/mL] |
| --- | --- | --- | --- | --- | --- | --- | --- | --- | --- | --- | --- | --- | --- | --- | --- | --- | --- | --- |
| Cc1cc(OCCCCC[N+](C)(C)Cc2ccc(Br)o2)c(C(C)C)cc1Cl.[Br-] | > 200 | 100 | 2.5 | 2.5 | 37.5 | inactive | 2.5 | > 200 | 100 | inactive | 50 | 10 | 5 | 10 | 100 | > 200 | 10 | 100 |
| C[N+](C)(CCCCCOc1c(Br)cc(Br)cc1Br)Cc1ccc(Br)o1.[Br-] | > 200 | > 200 | 1.5 | 2 | 25 | inactive | 2 | > 200 | 100 | inactive | 50 | 25 | 7.5 | 10 | > 200 | > 200 | 25 | 100 |
| C[N+](C)(CCCCOc1c(Br)cc(Br)cc1Br)Cc1ccc(Br)o1.[Br-] | > 200 | > 200 | 7.5 | 5 | 37.5 | inactive | 5 | > 200 | > 200 | inactive | 100 | 50 | 25 | 50 | > 200 | > 200 | 25 | 50 |
| Cc1cc(OCCCC[N+](C)(C)Cc2ccc([N+](=O)[O-])o2)c(C(C)C)cc1Cl.[Br-] | > 200 | > 200 | 5 | 1.5 | 75 | inactive | 7.5 | > 200 | > 200 | inactive | > 200 | 25 | 25 | 10 | > 200 | > 200 | 25 | > 200 |
| C[N+](C)(CCCCCCOc1c(Br)cc(Br)cc1Br)Cc1ccc(Br)o1.[Br-] | > 200 | > 200 | 1.5 | 1.5 | 25 | inactive | 2 | > 200 | 100 | inactive | 50 | 7.5 | 5 | 10 | 100 | > 200 | 25 | 25 |
| Cc1cc(OCCCC[N+](C)(C)Cc2ccc(Br)o2)c(C(C)C)cc1Cl.[Br-] | > 200 | 50 | 2.5 | 2.5 | 25 | inactive | 2.5 | 50 | > 200 | inactive | > 200 | 25 | 7.5 | 7.5 | 75 | 50 | 25 | > 200 |
| Cc1cc(OCCCCCC[N+](C)(C)Cc2ccc(Br)o2)c(C(C)C)cc1Cl.Cc1ccc(S(=O)(=O)[O-])cc1 | 200 | 200 | 25 | 10 | – | – | 50 | > 200 | > 200 | – | > 200 | 100 | 50 | 10 | 100 | 200 | 100 | > 200 |
| Cc1cc(OCCCCC[N+](C)(C)Cc2ccc([N+](=O)[O-])o2)c(C(C)C)cc1Cl.[Br-] | 100 | > 200 | 2.5 | 2.5 | 50 | inactive | 10 | > 200 | > 200 | inactive | 50 | 25 | 10 | 5 | 100 | 100 | 25 | 100 |
| Cc1cc(OCCC[N+](C)(C)Cc2ccc(Br)o2)c(C(C)C)cc1Cl.[Br-] | 100 | > 200 | 7.5 | 4 | – | – | 10 | > 200 | > 200 | – | 100 | 25 | 10 | 10 | 100 | > 200 | 50 | 100 |
| Cc1cc(OCCC[N+](C)(C)Cc2ccc([N+](=O)[O-])o2)c(C(C)C)cc1Cl.[Br-] | > 200 | > 200 | 5 | 2 | – | – | 25 | > 200 | > 200 | – | 100 | 25 | 25 | > 200 | > 200 | > 200 | > 200 | > 200 |
| Cc1cc(OCCCC[N+](C)(C)Cc2ccco2)c(C(C)C)cc1Cl.[Br-] | > 200 | > 200 | 10 | 7.5 | – | – | 25 | 100 | > 200 | – | > 200 | 25 | 25 | 10 | > 200 | > 200 | 25 | > 200 |
| C[N+](C)(CCCCCCOc1c(Br)cc(Br)cc1Br)Cc1ccc([N+](=O)[O-])o1.[Br-] | 100 | > 200 | 5 | 2.5 | 75 | inactive | 10 | > 200 | 200 | inactive | 100 | 25 | 25 | 10 | 100 | 100 | 100 | 25 |
| Cc1cc(OCCCCCCCCCCCC[N+](C)(C)Cc2ccc(Br)o2)c(C(C)C)cc1Cl.Cc1ccc(S(=O)(=O)[O-])cc1 | > 200 | > 200 | 200 | 50 | – | – | 200 | > 200 | > 200 | – | > 200 | > 200 | > 200 | 200 | > 200 | > 200 | > 200 | > 200 |
| Cc1ccc(C[N+](C)(C)CCCCCOc2c(Br)cc(Br)cc2Br)o1.[Br-] | > 200 | > 200 | 5 | 5 | – | – | 7.5 | > 200 | > 200 | – | 100 | 25 | 25 | 5 | > 200 | > 200 | 25 | 100 |
| C[N+](C)(CCCCOc1c(Br)cc(Br)cc1Br)Cc1ccc([N+](=O)[O-])o1.[Br-] | > 200 | > 200 | 10 | 8 | – | – | 25 | > 200 | > 200 | – | > 200 | 50 | 50 | 25 | > 200 | > 200 | 50 | 50 |
| C[N+](C)(CCCCCOc1c(Br)cc(Br)cc1Br)Cc1ccc([N+](=O)[O-])o1.[Br-] | > 200 | > 200 | 5 | 7.5 | – | – | 25 | > 200 | > 200 | – | > 200 | 25 | 25 | 7.5 | > 200 | > 200 | 25 | > 200 |
